Measurements: ChEMBL document CHEMBL1131465, “Design, synthesis, and biological evaluation of conformationally constrained aci-reductone mimics of arachidonic acid” (J Med Chem, 1998)

What was measured:
[1] = biological target: T1, Polyunsaturated fatty acid 5-lipoxygenase (Rattus norvegicus) (UniProt P12527); test: Inhibition of 5-lipoxygenase of rat basophilic leukemia cells at 30 uM; type: cell-based; settings: RBL-1
T1 sequence (whole entry): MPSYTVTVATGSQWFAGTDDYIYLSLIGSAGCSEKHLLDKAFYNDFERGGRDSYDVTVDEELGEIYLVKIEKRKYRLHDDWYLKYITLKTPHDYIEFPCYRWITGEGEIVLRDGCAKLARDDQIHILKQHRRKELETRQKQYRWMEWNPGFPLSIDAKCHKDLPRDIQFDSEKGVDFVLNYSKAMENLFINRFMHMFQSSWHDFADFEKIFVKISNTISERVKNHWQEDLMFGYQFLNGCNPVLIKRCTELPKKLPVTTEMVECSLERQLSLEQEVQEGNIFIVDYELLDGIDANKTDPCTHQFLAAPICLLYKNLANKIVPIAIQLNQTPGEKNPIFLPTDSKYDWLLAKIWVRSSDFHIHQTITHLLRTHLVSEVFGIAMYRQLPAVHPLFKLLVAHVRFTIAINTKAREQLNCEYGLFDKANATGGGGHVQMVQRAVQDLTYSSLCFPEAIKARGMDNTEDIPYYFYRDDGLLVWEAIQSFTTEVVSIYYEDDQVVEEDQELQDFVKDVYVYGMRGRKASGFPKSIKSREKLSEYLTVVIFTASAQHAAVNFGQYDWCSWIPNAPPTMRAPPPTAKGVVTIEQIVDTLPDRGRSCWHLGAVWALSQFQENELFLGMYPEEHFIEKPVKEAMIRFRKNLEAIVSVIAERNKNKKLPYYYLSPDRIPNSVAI
In short: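 5-LO source was a crude enzyme preparation from broken rat basophilic leukemia (RBL-1) cells. Compounds were screened at a single concentration of 30 µM, and results are reported as percent inhibition.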

Cavia porcellus [2] = species: Cavia porcellus; test: (§1) Inhibition of CCl4 induced lipid peroxidation (LPO) of guinea pig hepatic microsomes at 300 uM concentration; type: functional; settings: Liver
In short: (§2)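 Lipid peroxidation of polyunsaturated fatty acids in guinea pig liver microsomes was induced with CCl₄. Test compounds were used at 300 µM. Malondialdehyde (MDA) formation was quantified spectrophotometrically, and results are reported as percent inhibition.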

[3] = biological target: T2, Prostaglandin G/H synthase 1 (Ovis aries) (UniProt P05979); test: Inhibition of Prostaglandin G/H synthase 1 isolated from ram (sheep) seminal vesicle at 300 uM; type: tissue-based
T2 sequence (whole entry): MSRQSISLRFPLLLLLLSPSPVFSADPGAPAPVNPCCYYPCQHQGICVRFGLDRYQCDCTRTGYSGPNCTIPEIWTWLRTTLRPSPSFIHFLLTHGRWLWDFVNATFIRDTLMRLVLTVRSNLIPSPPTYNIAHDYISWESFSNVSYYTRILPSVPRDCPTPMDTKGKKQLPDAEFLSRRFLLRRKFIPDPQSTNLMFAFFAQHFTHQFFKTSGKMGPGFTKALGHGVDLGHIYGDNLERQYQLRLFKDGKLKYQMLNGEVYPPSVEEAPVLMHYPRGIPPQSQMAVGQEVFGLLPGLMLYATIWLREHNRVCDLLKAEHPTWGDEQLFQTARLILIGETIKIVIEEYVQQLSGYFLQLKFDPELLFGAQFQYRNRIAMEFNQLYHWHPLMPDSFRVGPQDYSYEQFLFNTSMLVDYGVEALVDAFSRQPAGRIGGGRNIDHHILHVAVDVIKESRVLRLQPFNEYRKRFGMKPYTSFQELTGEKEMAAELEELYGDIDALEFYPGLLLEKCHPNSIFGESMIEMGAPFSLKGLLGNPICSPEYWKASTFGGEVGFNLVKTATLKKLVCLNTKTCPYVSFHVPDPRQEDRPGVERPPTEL

[4] = biological target: T3, Prostaglandin G/H synthase 2 (Ovis aries) (UniProt P79208); test: Inhibition of Prostaglandin G/H synthase 2 from sheep placenta at 300 uM
T3 sequence (whole entry): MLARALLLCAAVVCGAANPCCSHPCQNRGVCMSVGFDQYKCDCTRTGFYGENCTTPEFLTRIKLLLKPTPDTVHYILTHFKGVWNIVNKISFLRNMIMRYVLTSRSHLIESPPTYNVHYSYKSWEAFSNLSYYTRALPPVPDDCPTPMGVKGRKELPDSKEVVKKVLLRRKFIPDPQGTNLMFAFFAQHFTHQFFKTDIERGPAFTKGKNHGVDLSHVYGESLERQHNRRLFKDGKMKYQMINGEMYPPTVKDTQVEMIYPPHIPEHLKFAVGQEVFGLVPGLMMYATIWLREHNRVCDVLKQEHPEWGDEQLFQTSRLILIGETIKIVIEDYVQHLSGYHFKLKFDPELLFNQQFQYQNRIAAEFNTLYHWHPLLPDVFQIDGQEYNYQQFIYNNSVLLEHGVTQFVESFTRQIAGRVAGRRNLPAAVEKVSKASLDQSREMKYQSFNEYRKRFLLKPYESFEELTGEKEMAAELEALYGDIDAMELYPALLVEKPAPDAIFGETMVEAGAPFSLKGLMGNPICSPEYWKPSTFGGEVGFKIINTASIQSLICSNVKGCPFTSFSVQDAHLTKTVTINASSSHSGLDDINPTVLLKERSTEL

Cavia porcellus [5] = species: Cavia porcellus; test: as §1; type: functional; settings: Liver; in short: as §2; remark: listed apart in the source
[6] = biological target: T4, Polyunsaturated fatty acid 5-lipoxygenase (Rattus norvegicus, UniProt P12527); test: Inhibitory activity against 5-lipoxygenase obtained from rat basophilic leukemia cells
T4 sequence (P12527 whole entry): T1 sequence (whole entry)
In short: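 IC50 was determined against 5-LO in a broken RBL-1 cell assay, using a crude enzyme preparation from rat basophilic leukemia cells.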

Question: Which inhibition [1] does the source give for `CCCCCSCc1ccccc1C#CCCC1OC(O)=C(O)C1=O` (stereo unspecified) here?
Answer: 90%

Question: And the inhibition (Cavia porcellus [2])?
Answer: 62%

Question: And the inhibition [3]?
Answer: 67%

Question: What about the inhibition [4] of the same compound?
Answer: 45%

Question: How did the IC50 (Cavia porcellus [5]) turn out when `Cc1c(C)c2c(c(C)c1O)CC[C@@](C)(CCC[C@H](C)CCC[C@H](C)CCCC(C)C)O2` [ALPHA-TOCOPHEROL] was run?
Answer: 280000 nM

Question: Which IC50 [6] does the source give for `CCC/C=C\Cc1ccccc1C#CCCC1OC(O)=C(O)C1=O` (stereo unspecified) here?
Answer: 400 nM

Question: What about the inhibition [1] of the same compound?
Answer: 81%

Question: What about the inhibition (Cavia porcellus [2]) of the same compound?
Answer: 72%

Question: And the inhibition [3]?
Answer: 55%

Question: What about the inhibition [4] of the same compound?
Answer: 28%

Question: For `CCCSCc1ccccc1C#CCCC1OC(O)=C(O)C1=O` (stereo unspecified), which inhibition [1] is on record?
Answer: 82%

Question: And the inhibition (Cavia porcellus [2])?
Answer: 72%

Question: And the inhibition [3]?
Answer: 38%

Question: What about the inhibition [4] of the same compound?
Answer: 20%

Question: With `O=C1C(O)=C(O)OC1CCC#Cc1ccccc1` (stereo unspecified) as the compound, how does the inhibition [1] read?
Answer: 58%

Question: What about the inhibition (Cavia porcellus [2]) of the same compound?
Answer: 62%

Question: What about the inhibition [3] of the same compound?
Answer: 5%

Question: What about the inhibition [4] of the same compound?
Answer: 13%

Question: For `CCCS(=O)(=O)Cc1ccccc1C#CCCC1OC(O)=C(O)C1=O` (stereo unspecified), which inhibition [1] is on record?
Answer: 30%

Question: What about the inhibition (Cavia porcellus [2]) of the same compound?
Answer: 60%

Question: And the inhibition [3]?
Answer: 25%

Question: And the inhibition [4]?
Answer: 12%

Question: Which inhibition [1] does the source give for `CC(=O)Oc1ccccc1C(=O)O` here?
Answer: 0%

Question: What about the inhibition (Cavia porcellus [2]) of the same compound?
Answer: 4%

Question: And the inhibition [3]?
Answer: 76%

Question: And the inhibition [4]?
Answer: 0%

Question: For `Cc1ccccc1C#CCCC1OC(O)=C(O)C1=O` (stereo unspecified), which inhibition [1] is on record?
Answer: 43%

Question: And the inhibition (Cavia porcellus [2])?
Answer: 59%

Question: What about the inhibition [3] of the same compound?
Answer: 8%

Question: What about the inhibition [4] of the same compound?
Answer: 18%

Question: `CCCCS(=O)(=O)Nc1ccccc1C#CCCC1OC(O)=C(O)C1=O` (stereo unspecified) was tested. Which inhibition [1] did it give?
Answer: 81%

Question: And the inhibition (Cavia porcellus [2])?
Answer: 75%

Question: And the inhibition [3]?
Answer: 8%

Question: What about the inhibition [4] of the same compound?
Answer: 23%

Question: `C[C@H](C#Cc1ccc(Cc2ccc(F)cc2)s1)N(O)C(N)=O` [ATRELEUTON] was tested. Which IC50 [6] did it give?
Answer: 23 nM

Question: With `O=C1C(O)=C(O)OC1CCC#Cc1ccccc1CSc1ccccc1` (stereo unspecified) as the compound, how does the IC50 [6] read?
Answer: 300 nM

Question: And the inhibition [1]?
Answer: 100%

Question: And the inhibition (Cavia porcellus [2])?
Answer: 61%

Question: And the inhibition [3]?
Answer: 25%

Question: What about the inhibition [4] of the same compound?
Answer: 15%

Question: `CCC/C=C\Cc1ccccc1/C=C\CCC1OC(O)=C(O)C1=O` (stereo unspecified) was tested. Which inhibition [1] did it give?
Answer: 99%

Question: What about the inhibition (Cavia porcellus [2]) of the same compound?
Answer: 68%

Question: And the inhibition [3]?
Answer: 37%

Question: What about the inhibition [4] of the same compound?
Answer: 28%

Question: Which IC50 [6] does the source give for `O=C1C(O)=C(O)OC1CCC#Cc1ccc(Cc2ccc(F)cc2)s1` (stereo unspecified) here?
Answer: 160 nM

Question: And the inhibition [1]?
Answer: 100%
